# In ChEMBL document CHEMBL1156147, “Phosphoramidates of 2'-beta-D-arabinouridine (AraU) as phosphate prodrugs; design, synthesis, in vitro activity and metabolism” (Bioorg Med Chem, 2010):
# Active and inactive are the calls of the source. The rule behind the calls is not given here.
# Experiments:
# [1] = system: Human respirovirus 3; assay: Antiviral activity against Human parainfluenza virus 3 assessed as inhibition of virus-induced cytopathicity by cell based assay; assay type: functional, organism-based
# Procedure, shortened: (§1)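 Cytopathicity reduction in confluent HEL, Vero, HeLa, CFKC or MDCK monolayers. Cells were inoculated with 100 CCID50 of virus and allowed 1–2 h adsorption. Residual virus was then removed and cells were incubated with serially varied compound. CPE was scored once complete in untreated infected controls. EC50 is the concentration halving virus-induced cytopathicity.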
# [2] = system: Coxsackievirus B4; assay: Antiviral activity against Coxsackievirus B4 assessed as inhibition of virus-induced cytopathicity by cell based assay; assay type: functional, organism-based; procedure, shortened: as §1
# [3] = system: Respiratory syncytial virus; assay: Antiviral activity against Respiratory syncytial virus Long assessed as inhibition of virus-induced cytopathicity by cell based assay; assay type: functional, organism-based; procedure, shortened: as §1
# [4] = system: Mammalian orthoreovirus 1; assay: Antiviral activity against Reovirus 1 assessed as inhibition of virus-induced cytopathicity by cell based assay; assay type: functional, organism-based; procedure, shortened: as §1
# [5] = system: Human alphaherpesvirus 1; assay: Antiviral activity against thymidine kinase deficient acyclovir resistant HSV1 KOS assessed as inhibition of virus-induced cytopathicity by cell based assay; assay type: functional, organism-based
# [6] = system: U-937; assay: Cytostatic activity human U937 cells; assay type: functional, cell-based
# Procedure, shortened: (§2)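 Leukaemia cells were exposed to serial dilutions from 100 μM down to 0.02 μM for 72 h at 37 °C, 5% CO2. MTS was then added for a further 4 h. Absorbance was read at 490 nm and viability calculated relative to untreated controls. IC50 is the concentration at which 50% of cells are no longer viable.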
# [7] = system: CCRF-CEM; assay: Cytostatic activity human CEM cells; assay type: functional, cell-based
# [8] = system: Sindbis virus; assay: Antiviral activity against Sindbis virus assessed as inhibition of virus-induced cytopathicity by cell based assay; assay type: functional, organism-based; procedure, shortened: as §1
# [9] = system: Human alphaherpesvirus 2; assay: Antiviral activity against Herpes simplex virus2 G assessed as inhibition of virus-induced cytopathicity by cell based assay; assay type: functional, organism-based; details: strain G; procedure, shortened: as §1
# [10] = system: Human alphaherpesvirus 1; assay: Antiviral activity against HSV1 KOS assessed as inhibition of virus-induced cytopathicity by cell based assay; assay type: functional, organism-based; procedure, shortened: as §1
# [11] = system: Human immunodeficiency virus 2; assay: Antiviral activity against HIV2 infected human CEM cells assessed as inhibition of syncytia formation after 4 days; assay type: functional, organism-based; details: CCRF-CEM
# Procedure, shortened: (§3)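 Human CEM cells (~3 × 10^5 cells/mL) were infected with ~100 CCID50/mL of HIV-1(IIIB) or HIV-2(ROD) and seeded with compound dilutions. Syncytia formation was examined microscopically after 4 days at 37 °C. EC50 is the concentration reducing virus-induced cytopathicity by 50%.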
# [12] = system: HL-60; assay: Cytostatic activity against human HL60 cells; assay type: functional, cell-based; procedure, shortened: as §2
# [13] = system: NB-4; assay: Cytostatic activity against human NB4 cells; assay type: functional, cell-based; procedure, shortened: as §2
# [14] = system: L1210; assay: Cytostatic activity mouse L1210 cells; assay type: functional, cell-based
# [15] = system: Punta Toro virus; assay: Antiviral activity against Punta Toro virus assessed as inhibition of virus-induced cytopathicity by cell based assay; assay type: functional, organism-based; procedure, shortened: as §1
# [16] = system: Vaccinia virus; assay: Antiviral activity against Vaccinia virus lederle assessed as inhibition of virus-induced cytopathicity by cell based assay; assay type: functional, organism-based; details: Orthopoxvirus vaccinia
# [17] = system: Human immunodeficiency virus 1; assay: Antiviral activity against HIV1 3B infected human CEM cells assessed as inhibition of syncytia formation after 4 days; assay type: functional, organism-based; details: CCRF-CEM; procedure, shortened: as §3
# [18] = system: KG-1; assay: Cytostatic activity human KG1 cells; assay type: functional, cell-based; procedure, shortened: as §2
# [19] = system: Influenza A virus; assay: Antiviral activity against influenza A virus H1N1 assessed as inhibition of virus-induced cytopathicity by cell based assay; assay type: functional, organism-based
# [20] = system: Influenza A virus; assay: Antiviral activity against influenza A virus H3N2 assessed as inhibition of virus-induced cytopathicity by cell based assay; assay type: functional, organism-based
# [21] = system: Vesicular stomatitis virus; assay: Antiviral activity against Vesicular stomatitis virus assessed as inhibition of virus-induced cytopathicity by cell based assay; assay type: functional, organism-based
# [22] = system: PC-3; assay: Cytostatic activity against human PC3 cells after 96 hrs by MTT assay; assay type: functional, cell-based; details: PC-3, 96 h
# Procedure, shortened: (§4)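 Cells were seeded at 5 × 10^3 per well and allowed 24 h to adhere. Compound was added from DMSO stocks as decimal dilutions (final 0.1–100 μM) for 96 h at 37 °C, 5% CO2. MTT (final 0.5 mg/mL) was added for 4 h and formazan solubilised in 10% Triton X-100/PBS. Absorbance was read at 540 nm. IC50 is inhibition relative to control.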
# [23] = system: LoVo; assay: Cytostatic activity against human LoVo cells after 96 hrs by MTT assay; assay type: functional, cell-based; procedure, shortened: as §4
# [24] = system: A549; assay: Cytostatic activity against human A549 cells after 96 hrs by MTT assay; assay type: functional, cell-based; details: A549, 96 h; procedure, shortened: as §4
# [25] = system: MCF7; assay: Cytostatic activity against human MCF7 cells after 96 hrs by MTT assay; assay type: functional, cell-based; details: MCF7, 96 h; procedure, shortened: as §4
# [26] = Metabolic stability assessed as half life in the presence of carboxypeptidase Y after 3 hrs at pH 7.6; assay type: ADME; details: Saccharomyces cerevisiae (yeast)
Compound,inhibition [1],inhibition [2],inhibition [3],inhibition [4],inhibition [5],IC50 [6] [µM],IC50 [7] [µM],inhibition [8],inhibition [9],inhibition [10],inhibition [11],IC50 [12] [µM],IC50 [13] [µM],IC50 [14] [µM],inhibition [15],inhibition [16],inhibition [17],IC50 [18] [µM],inhibition [19],inhibition [20],also measured
O=c1ccn([C@@H]2O[C@H](CO)[C@@H](O)[C@@H]2O)c(=O)[nH]1 [ARAURIDINE],inactive,inactive,inactive,inactive,inactive,> 100,> 500,inactive,inactive,inactive,inactive,90,69,170,inactive,inactive,inactive,25,inactive,inactive,inhibition [21]: inactive
C[C@@H](NP(=O)(OC[C@H]1O[C@@H](n2ccc(=O)[nH]c2=O)[C@@H](O)[C@@H]1O)Oc1ccccc1)C(=O)OCc1ccccc1 (some centres not stated),inactive,inactive,inactive,inactive,inactive,> 100,313,inactive,inactive,inactive,inactive,92,88,470,inactive,inactive,inactive,90,inactive,inactive,IC50 [22]: > 100 µM; IC50 [23]: > 100 µM; IC50 [24]: > 100 µM; IC50 [25]: 50 µM; inhibition [21]: inactive
COC(=O)[C@H](C)NP(=O)(OC[C@H]1O[C@@H](n2ccc(=O)[nH]c2=O)[C@@H](O)[C@@H]1O)Oc1ccccc1 (some centres not stated),inactive,inactive,inactive,inactive,inactive,> 100,> 500,inactive,inactive,inactive,inactive,> 100,53,> 500,inactive,inactive,inactive,32,inactive,inactive,IC50 [22]: > 100 µM; IC50 [23]: > 100 µM; IC50 [24]: > 100 µM; IC50 [25]: > 100 µM; inhibition [21]: inactive
O=C(CNP(=O)(OC[C@H]1O[C@@H](n2ccc(=O)[nH]c2=O)[C@@H](O)[C@@H]1O)Oc1ccccc1)OCc1ccccc1 (some centres not stated),inactive,inactive,inactive,inactive,inactive,> 100,196,inactive,inactive,inactive,inactive,> 100,52,256,inactive,inactive,inactive,39,inactive,inactive,IC50 [22]: > 100 µM; IC50 [23]: > 100 µM; IC50 [24]: > 100 µM; IC50 [25]: > 100 µM; inhibition [21]: inactive
C[C@H](NP(=O)(OC[C@H]1O[C@@H](n2ccc(=O)[nH]c2=O)[C@@H](O)[C@@H]1O)Oc1ccccc1)C(=O)OCc1ccccc1 (some centres not stated),inactive,inactive,inactive,inactive,inactive,92,188,inactive,inactive,inactive,inactive,> 100,38,184,inactive,inactive,inactive,63,inactive,inactive,IC50 [22]: > 100 µM; half-life [26]: 15 min; IC50 [23]: > 100 µM; IC50 [24]: > 100 µM; IC50 [25]: > 100 µM; inhibition [21]: inactive
CC(C)OC(=O)[C@H](C)NP(=O)(OC[C@H]1O[C@@H](n2ccc(=O)[nH]c2=O)[C@@H](O)[C@@H]1O)Oc1cccc2ccccc12 (some centres not stated),inactive,inactive,inactive,inactive,inactive,> 100,181,inactive,inactive,inactive,inactive,84,77,250,inactive,inactive,inactive,67,inactive,inactive,IC50 [22]: > 100 µM; IC50 [23]: > 100 µM; IC50 [24]: > 100 µM; IC50 [25]: > 100 µM; inhibition [21]: inactive
